Measurements: ChEMBL document CHEMBL4219238, “Design, synthesis, molecular modelling and in vitro cytotoxicity analysis of novel carbamate derivatives as inhibitors of Monoacylglycerol lipase” (Bioorg Med Chem, 2018)
pIC50: −log10 of the molar value. The source made the active and inactive calls. The calls are words filed in the database; no cut-off is given here.

Columns and labels:
B16-F10 [1] = experiment: Induction of apoptosis in mouse B16F10 cells assessed as live cells at 75 nM after 48 hrs by Annexin V-FITC/propidium iodide staining based flow cytometry (reference value: 79.55%); assay type: functional
Monoglyceride lipase = target: T1, Monoglyceride lipase (Homo sapiens, UniProt Q99685); experiment: Inhibition of recombinant human MAGL using 7-HRA as substrate preincubated for 60 mins followed by substrate addition by fluorescence assay; details: read-out: IC50
T1 sequence (Q99685 whole entry): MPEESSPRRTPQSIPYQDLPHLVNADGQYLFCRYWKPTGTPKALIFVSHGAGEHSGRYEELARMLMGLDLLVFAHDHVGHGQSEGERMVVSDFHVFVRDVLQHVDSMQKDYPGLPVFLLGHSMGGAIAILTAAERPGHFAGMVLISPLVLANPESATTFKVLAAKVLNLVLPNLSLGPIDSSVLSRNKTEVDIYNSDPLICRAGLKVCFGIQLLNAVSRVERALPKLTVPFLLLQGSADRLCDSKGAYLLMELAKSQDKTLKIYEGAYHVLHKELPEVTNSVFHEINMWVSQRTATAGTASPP

MCF7 [2] = experiment: Induction of apoptosis in human MCF7 cells assessed as necrotic cells at 10 uM after 48 hrs by Annexin V-FITC/propidium iodide staining based flow cytometry (reference value: 5.42%); assay type: functional
Summary of the method: (§1)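 HEK293T (DMEM with 10% FBS) or MCF7 (DMEM/Ham's F-12 1:1, 10% FBS) cells treated 48 h with 10 μM compound or DMSO. Staining with Alexa Fluor 488 annexin V plus 5 μg/ml PI in HEPES/NaCl/CaCl2 binding buffer; 10,000 cells per sample read by flow cytometry; n = 3, mean ± S.E.M.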

MCF7 [3] = experiment: Induction of apoptosis in human MCF7 cells assessed as early apoptotic cells at 10 uM after 48 hrs by Annexin V-FITC/propidium iodide staining based flow cytometry (reference value: 3.16%); assay type: functional; summary of the method: as §1
B16-F10 [4] = experiment: Induction of apoptosis in mouse B16F10 cells assessed as necrotic cells at 75 nM after 48 hrs by Annexin V-FITC/propidium iodide staining based flow cytometry (reference value: 5.48%); assay type: functional
B16-F10 [5] = experiment: Antiproliferative activity against mouse B16F10 cells at 35 to 75 nM after 48 hrs by Cyto Tracker red dye based flow cytometry; assay type: functional, cell-based
Summary of the method: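 B16-F10 cells (Iscove's medium, 10% heat-inactivated FBS, 37 °C, 5% CO2) exposed to compound or DMSO for 48 h, stained with CytoTrack Red 628/643 and analysed by flow cytometry. Proliferation index (average number of cells that an initial cell became) expressed as fold change over DMSO control; n = 3; one-way ANOVA with Tukey post-test.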

B16-F10 [6] = experiment: Induction of apoptosis in mouse B16F10 cells assessed as late apoptotic cells at 35 nM after 48 hrs by Annexin V-FITC/propidium iodide staining based flow cytometry (reference value: 13.54%); assay type: functional
B16-F10 [7] = experiment: Induction of apoptosis in mouse B16F10 cells assessed as apoptotic cells after 48 hrs by Annexin V-FITC/propidium iodide staining based flow cytometry
[8] = target: T2, Monoglyceride lipase (Homo sapiens) (UniProt Q99685); experiment: Inhibition of MAGL in human MCF7 cells at 10 uM using 7-HRA as substrate preincubated for 6 hrs followed by substrate addition by fluorescence assay; assay type: cell-based
T2 sequence (whole entry): T1 sequence (Q99685 whole entry)
Summary of the method: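 MCF7 cells cultured 6 h with 10 μM compound or DMSO, then lysed; MAGL activity measured on total cell lysate using the 7-HRA fluorogenic assay.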

B16-F10 [9] = experiment: Induction of apoptosis in mouse B16F10 cells assessed as late apoptotic cells at 10 uM after 48 hrs by Annexin V-FITC/propidium iodide staining based flow cytometry (reference value: 7.39%); assay type: functional
[10] = target: T3, Fatty-acid amide hydrolase 1 (Homo sapiens) (UniProt O00519); experiment: Inhibition of human FAAH at 10 uM using AAMCA as substrate preincubated for 1 hr followed by substrate addition measured after 30 mins by fluorescence assay relative to control
T3 sequence (whole entry): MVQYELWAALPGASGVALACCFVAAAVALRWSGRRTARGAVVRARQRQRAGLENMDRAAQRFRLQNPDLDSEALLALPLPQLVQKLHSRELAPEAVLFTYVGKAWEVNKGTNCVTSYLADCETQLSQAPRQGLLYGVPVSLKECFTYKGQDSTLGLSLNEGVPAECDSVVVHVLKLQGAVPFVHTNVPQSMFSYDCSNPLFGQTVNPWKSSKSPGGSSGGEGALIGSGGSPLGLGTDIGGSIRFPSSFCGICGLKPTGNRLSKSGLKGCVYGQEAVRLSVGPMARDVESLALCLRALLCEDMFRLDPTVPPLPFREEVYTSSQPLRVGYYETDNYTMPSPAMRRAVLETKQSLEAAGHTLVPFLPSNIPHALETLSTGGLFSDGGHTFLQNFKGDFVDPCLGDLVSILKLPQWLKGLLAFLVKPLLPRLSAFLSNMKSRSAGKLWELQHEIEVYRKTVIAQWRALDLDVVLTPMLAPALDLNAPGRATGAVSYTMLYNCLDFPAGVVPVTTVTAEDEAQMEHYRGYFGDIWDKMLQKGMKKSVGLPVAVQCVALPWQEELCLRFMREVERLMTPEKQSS
Summary of the method: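 Recombinant human FAAH (C-terminal His-tagged, Sf21), 1 U/well, in 50 mM Tris-HCl, 1 mM EDTA, pH 9, preincubated 1 h at room temperature with 10 μM compound (final). AAMCA added to 20 μM final; fluorescence (ex 360/em 460 nm) read every 3 min for 30 min. Rate by linear regression, no-enzyme background subtracted, normalised to no-inhibitor control.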

[11] = Induction of apoptosis in HEK293T cells assessed as live cells at 10 uM after 48 hrs by Annexin V-FITC/propidium iodide staining based flow cytometry (reference value: 82.43%); assay type: cell-based, HEK-293T; details: human, read-out: Activity; summary of the method: as §1
MCF7 [12] = experiment: Induction of apoptosis in human MCF7 cells assessed as late apoptotic cells at 10 uM after 48 hrs by Annexin V-FITC/propidium iodide staining based flow cytometry (reference value: 8.84%); assay type: functional; summary of the method: as §1
B16-F10 [13] = experiment: Effect on MAGL mRNA expression in mouse B16F10 cells by RT-PCR method; assay type: functional

pIC50 (Monoglyceride lipase): 5.17 | inhibition [8]: Active | inhibition [10]: 10%
Structure (SMILES): O=C(Nc1cccc(-c2ccc(C(F)(F)F)cc2)c1)OCc1ccco1
Activity (B16-F10 [1]): 62.84% | Activity (MCF7 [2]): 5.33% | Activity (MCF7 [3]): 8.77% | Activity (B16-F10 [4]): 4.33% | Activity (B16-F10 [5]): Active | Activity (B16-F10 [6]): 29.37% | Activity (B16-F10 [7]): Dose-dependent effect | Activity (B16-F10 [9]): 64.08% | viability at 48 h, 10 µM [11]: 81.4% | Activity (MCF7 [12]): 25.63% | deltaCT (B16-F10 [13]): 11.05
